# Sampled rows, rich in hits. Any-hit rate of the full collection: about 1.5%.
# PG9 binder: PG9 antibody binding by small molecule; TR-FRET gp120-PG9 antibody binding; AID 624416; inhibition, % at 6.7 µM; actives 0.43% (n = 360,000); in the data active = inhibition above about 8.5%
# Rev-erbA mod: modulators of human Rev-erb alpha DNA binding | P20393 | Rev-erbα–FITC-DNA binding, fluorescence polarization, 90 min | activity, % at 10 µM | actives 0.79% (n = 370,000) | AID 1259318;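 active = activity above about 14%, limit read from the data; passing the limit was not always enough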;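 note: 0% = DMSO wells with 35 nM protein and 100% = DMSO wells with 750 nM protein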
# NR2E3 ag-1: activates human NR2E3 receptor | CHO-S Gal4-NCOR/VP16-NR2E3 two-hybrid, luciferase | inhibition of corepressor binding, % at 3.98 µM | actives 0.35% (n = 360,000);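 active = inhibition above the mean of all tested compounds plus 3 SD, cut at about 70% in these data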;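 note: 0% = DMSO with NR2E3 transfected cells and 100% = cells lacking NR2E3 construct; higher means lower luciferase signal from less NR2E3 corepressor binding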
# Target sequence (Q9Y5X4 whole entry, looked up, the tested form may be a part): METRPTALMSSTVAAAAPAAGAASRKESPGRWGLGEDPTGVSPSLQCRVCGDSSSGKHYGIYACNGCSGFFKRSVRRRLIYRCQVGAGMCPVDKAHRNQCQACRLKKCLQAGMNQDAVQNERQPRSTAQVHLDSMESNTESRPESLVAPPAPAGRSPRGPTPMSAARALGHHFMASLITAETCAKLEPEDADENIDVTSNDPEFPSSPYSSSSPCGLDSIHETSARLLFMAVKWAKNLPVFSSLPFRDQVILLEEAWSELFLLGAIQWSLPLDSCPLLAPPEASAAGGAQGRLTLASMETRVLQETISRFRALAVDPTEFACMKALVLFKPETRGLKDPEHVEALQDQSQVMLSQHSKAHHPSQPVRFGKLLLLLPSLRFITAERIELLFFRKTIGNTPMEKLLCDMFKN
# NR2E3 ag-2: NR2E3 (human) agonism; Q9Y5X4; GST-NR2E3/biotin-RetCOR TR-FRET, 1536-well; inhibition of corepressor binding, % at 4.78 µM; actives 0.12% (n = 320,000); AID 2300;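 active = percent inhibition above the cutoff of mean plus 3 SD of all tested compounds, set per screening campaign, cut at about 20% in these data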;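 note: 0% = DMSO wells and 100% = biotin wells as full block of FRET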
#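 System: GST-NR2E3 and biotin-RetCOR proteins; probe or stimulus: 7 nM biotin-RetCOR; doses: compound at 4.8 µM, single dose; schedule: Compound–protein incubation for 5 h at 4 °C; detection: time-resolved FRET; read-out: percent inhibition; controls: biotin wells as high control, 0.6% DMSO wells as low control; format: 1536-well plates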
# NR1D1 mod conf: Rev-erb alpha (human) modulation, hit confirmation; shares compounds with Rev-erbA mod; Rev-erb alpha FITC-DNA binding, fluorescence polarization, 90 min; activation, % at 25 µM; actives 61% (n = 3,000); AID 1259319;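 active = activation at or above a set limit, or at least 3 SD above the negative control mean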;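 note: 0% = 35 nM protein with DMSO and 100% = 750 nM protein high control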
# RORg DNA counter: RORgamma DNA-binding activity, dose-response counter-screen; shares compounds with Rev-erbA mod; purified RORgamma protein-FITC-DNA binding, fluorescence polarization; IC50, µM; actives 8% (n = 910); AID 1259320;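 active = Compounds whose fitted half-maximal concentration for disrupting protein-DNA binding is below 10 micromolar; the record names Rev-erb in its text, so the target is in doubt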
# Starred values were filed as active, the others as inactive; i = inactive; . = no result shown.
SMILES,PG9 binder,Rev-erbA mod,NR2E3 ag-1,NR2E3 ag-2,NR1D1 mod conf,others
CCOC(=O)c1c(NC(=O)CSc2nc3cc(Cl)ccc3s2)sc(C(C)=O)c1C,-6,65*,.,5,4,
Cn1c(=O)c(Nc2ccc(O)cc2)c2c3c(cccc31)C(=O)c1ccccc1-2,-1,175*,21,1,157*,RORg DNA counter=>40
CC1CCC2C(=O)N(c3ccccc3OC(=O)c3ccccc3F)C(=O)C2C1 (stereo not given),0,3,2,0,.,
CCOc1ccc2nc(SCC#N)c(C#N)cc2c1,-6,39*,-27,1,24*,
CC1Cc2ccccc2N1C(=O)COC(=O)c1ccc(O)cc1 (stereo not given),3,0,20,0,.,
O=C(Nc1nccs1)c1c(O)c2cccc3c2n(c1=O)CCC3,1,36*,.,4,30*,
CN(C)c1ccc(P(=O)(Nc2cccc(C(F)(F)F)c2)N2CCOCC2)c(NC(=O)c2cccs2)c1 (stereo not given),1,33*,3,4,2,
Clc1ccc(-c2nc3ccc(Br)cn3c2Cc2ccccc2)cc1,7,23*,-5,.,20*,
Cc1cc2nc(/C(C#N)=C\c3ccc(-c4ccccc4C(=O)O)o3)[nH]c2cc1C,-13,42*,2,3,30*,
Cn1c(SCC(=O)Nc2cccc(F)c2)nnc1-c1cc2ccccc2o1,2,75*,-15,-64,102*,RORg DNA counter=>40
COc1ccccc1NC(=O)c1cnc(SCC(=O)NCCc2ccccc2)n(C)c1=O,2,14*,-20,0,32*,RORg DNA counter=i
COc1cccc(N2CCN(c3ccc4nnc(CCC(=O)Nc5cccc(C(C)=O)c5)n4n3)CC2)c1,-2,27*,-22,0,8,
COCCn1c(=NC(=O)c2ccc3c(c2)OCCO3)sc2cc(S(N)(=O)=O)ccc21,7,29*,8,2,38*,RORg DNA counter=i
O=C(COC(=O)c1nc(Cl)ccc1Cl)NCc1ccccc1,0,-3,13,-2,.,
O=C(NCc1ccccc1)[C@@H]1CCCN1C(=O)[C@H]1CCCN1C(=O)c1ccccc1Cl,-1,-2,.,.,.,
COC(=O)c1sc(NC(=O)CSc2nc3cccnc3n2C2CCCCC2)nc1C,-1,0,-13,0,.,
Cc1cccc(CSc2nc3c(cc2C#N)CCC3)c1,0,47*,-29,0,30*,
CN1/C(=C\C=C2/C(=O)Oc3ccccc3C2=O)C(C)(C)c2ccccc21,-2,59*,.,0,53*,RORg DNA counter=>40
c1ccc(CNc2nc(-c3ccccc3)nc3ccccc23)cc1,-2,1,-27,0,.,
Cc1ccc(-c2nc(NC(=O)c3ccc(S(=O)(=O)N(CCC#N)CCC#N)cc3)sc2-c2ccccc2)cc1,-2,26*,-23,1,18*,
O=C(COc1ccc2ccccc2c1)NNC(=O)Cc1ccccc1,-28,35*,-20,-104,29*,
CSc1ccc(SC2CN(Cc3ccc(C)cc3)S(=O)(=O)C2)cc1 (stereo not given),2,25*,.,.,28*,RORg DNA counter=>40
C=C1c2c(Cl)ccc(O)c2C(O)=C2C(=O)[C@]3(O)C(O)=C(C(N)=O)C(=O)[C@@H](N(C)C)[C@@H]3[C@@H](O)[C@H]12,.,-31,.,.,.,
Cc1ccc(-c2nc3ccccc3s2)cc1NC(=S)NC(=O)c1ccccc1,0,-1,-118,0,.,
CCN(CC)C(=O)CSC(Nc1ccc(F)cc1)=C(C#N)C#N,-2,5,-5,1,.,
SMILES,PG9 binder,Rev-erbA mod,NR2E3 ag-1,NR2E3 ag-2,NR1D1 mod conf,others
CCOC(=O)N1CCN(c2ncnc3c2oc2nc(C(C)C)c4c(c23)CCC4)CC1,3,45*,-25,0,84*,RORg DNA counter=>40
CCC(CC)COC(=O)C1=C(C)NC(=O)NC1c1ccc(OC)cc1 (stereo not given),-2,21*,-19,1,20*,
COc1ccc(-n2nc(C(=O)NCC(=O)N3CCN(c4ccccc4F)CC3)c3ccccc3c2=O)cc1,5,25*,-43,3,-8,
C#CCNC(=O)C[C@H]1C[C@@]2(C(=O)OC)C(=C[C@H](C3CCCC3)O[C@@H]2C)N(Cc2ccc(Cl)cc2Cl)C1=O,.,-6,.,.,.,
COc1cc(C(=O)Nc2nc(-c3cc(C)ccc3C)c(C)s2)ccc1OCC(=O)Nc1ccc(F)cc1,0,71*,-31,3,49*,RORg DNA counter=>40
COc1ccc(CCNC(=O)CSc2ncc(C(=O)Nc3ccccc3)c(=O)n2C)cc1,-1,12,24,-2,.,
CC(C)(C)N(Cc1cn(Cc2ccccc2)nn1)S(=O)(=O)c1ccc(N2CCCC2)cc1Br,.,0,.,.,.,
Fc1cccc(CSc2ncnc3c2oc2ccccc23)c1,-1,122*,-9,3,154*,RORg DNA counter=6.3*
C[C@H]1COc2cc(N3CCSCC3)ccc2S(=O)(=O)N1C,.,3,.,.,.,
Fc1cccc(NC(=S)Nc2cccc3ccccc23)c1,0,3,6,1,.,
Cc1cc(C(=O)COC(=O)C2COc3ccccc3O2)c(C)n1CC1CCCO1 (stereo not given),-1,-1,-13,-2,.,
O=S(=O)([N-]c1nc2ccccc2nc1-n1cc[n+](Cc2ccccc2)c1)c1ccc(Br)cc1,-1,67*,5,0,46*,RORg DNA counter=5*
CCCCCCNC(=O)C1CSCCS(=O)(=O)N1Cc1ccc(OC)cc1 (stereo not given),.,-3,.,.,.,
COc1ccc(S[C@]2(C(=O)N3CCOCC3)CC(=O)N(C(=O)c3ccccc3)[C@@H]2c2ccc(OC)cc2)cc1,.,4,.,.,.,
CCOC(=O)N1CCN(C(=O)c2ccc3c(=O)n(Cc4ccc(Cl)cc4)c(=S)[nH]c3c2)CC1,1,5,-24,-8,.,
Cc1cc(C(=O)COC(=O)c2cc(O)c3ccccc3c2O)c(C)n1CC1CCCO1 (stereo not given),.,.,21,.,.,
Cc1ccc(-c2nc3ccccc3s2)cc1NC(=O)c1cc(-n2cnnc2)ccc1Cl,4,33*,-22,0,32*,RORg DNA counter=>40
Cc1ccc(C(=O)Nc2nnc(-c3ccc(C(C)(C)C)cc3)s2)cc1,-1,26*,-31,1,3,
CCCCCCCCN1C(=O)N2Cc3cc(OC)ccc3C2CS1(=O)=O (stereo not given),.,-10,.,.,.,
CC(=O)N1CCc2cc(S(=O)(=O)NCCC(=O)N(C)Cc3ccccc3F)ccc21,.,2,.,.,.,
Cc1c(NC(=O)C2CCCN(S(=O)(=O)c3c(C(C)C)cc(C(C)C)cc3C(C)C)C2)c(=O)n(-c2ccccc2)n1C (stereo not given),.,28*,.,.,24*,
Cc1cc(NC(=O)CSc2nc3c(C)c(C)ccc3cc2C)no1,-2,25*,16,-2,15,
NS(=O)(=O)c1ccc2nc(NC(=O)Nc3ccccc3F)sc2c1,2,-6,-92,4,.,
C=CC[C@H]1c2ccccc2[C@H]2N3N=Cc4ccccc4[C@H]3[C@H](CCc3ccccc3)C(=O)N2N1C(=O)c1ccccc1,.,-6,.,.,.,
